Here are results for 38 sequences from the array DNA melting data of Ke et al. (doi:10.1101/2024.01.08.574731).

Series [1] is described as follows: melting temperature; fluorescence melt of hairpins on a sequencing array, two-state fit, raised by 9.35 °C to match UV melts. Conditions: sodium 0.088 M. In outline: (§1)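 With Cy3 and quencher oligos annealed, library hairpins on a sequenced MiSeq flow cell were imaged for Cy3 fluorescence in 50 mM Na-HEPES pH 8.0, 25 mM NaCl, in 2.5 °C steps up to 60 °C. Melting temperature and folding enthalpy were derived from bootstrapped two-state fits of signals normalised to pre-quench Cy3 and to control constructs. Four replicates were combined by inverse variance, with fitted temperatures raised by 9.35 °C to match UV melts.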

Series [2] in a line: folding enthalpy; higher = less favourable; fluorescence melt of hairpins on a sequencing array, two-state fit. Conditions: sodium 0.088 M. In outline:
as §1

Regarding GATCTATCAATAGATC ((((((....)))))), the Tm in series [1] was determined as 42.8 °C. In addition, the folding enthalpy in series [2] is -33.6 kcal/mol.

As to GATCTATCCCTAGATC ((((((....)))))), in series [1], the Tm worked out at 41.4 °C. For the same sequence, the folding enthalpy in series [2] was -32.4 kcal/mol.

Regarding GATCTATCCTTAGATC ((((((....)))))), the Tm in series [1] was determined as 44.4 °C. Besides, in series [2], the folding enthalpy is -34.1 kcal/mol.

As for GATCTATCTTTAGATC ((((((....)))))), in series [1], the Tm worked out at 43.1 °C. In series [2], the folding enthalpy is -24.1 kcal/mol.

For the sequence GATCTATGGTTAGATC ((((((....)))))), in series [1], the Tm amounted to 41.5 °C. Moreover, in series [2], the folding enthalpy is -36 kcal/mol.

As for GATCTATGTTTAGATC ((((((....)))))), the Tm in series [1] stood at 43.9 °C. Besides, the folding enthalpy in series [2] is -32.9 kcal/mol.

In the case of GATCTCAACTGAGATC ((((((....)))))), the Tm in series [1] came to 52.1 °C. Also, the folding enthalpy in series [2] is -44.1 kcal/mol.

With GATCTCAAGAGAGATC ((((((....)))))), in series [1], the Tm stood at 49.4 °C. Besides, the folding enthalpy in series [2] was -32.5 kcal/mol.

Consider GATCTCAAGCGAGATC ((((((....)))))), for which the Tm in series [1] was found to be 50.4 °C. The folding enthalpy in series [2] is -37.6 kcal/mol.

GATCTCACATGAGATC ((((((....)))))): the Tm in series [1] amounted to 52.5 °C. Besides, the folding enthalpy in series [2] is -40.1 kcal/mol.

Take GATCTCACCAGAGATC ((((((....)))))): in series [1], the Tm worked out at 54.5 °C. The folding enthalpy in series [2] was -31.9 kcal/mol.

With GATCTCACGAAAGTGATC (((..(((....)))))), in series [1], the Tm came out at 30.2 °C. For the same sequence, the folding enthalpy in series [2] was -9.7 kcal/mol.

Take GATCTCACGGAGATC ((((((...)))))): the Tm in series [1] was found to be 54.1 °C. Moreover, the folding enthalpy in series [2] was -41.9 kcal/mol.

Take GATCTCATGGAGATC ((((((...)))))): the Tm in series [1] is 54 °C. Moreover, the folding enthalpy in series [2] is -33.9 kcal/mol.

Turning to GATCTCATTGGAGATC ((((((....)))))), the Tm in series [1] stood at 52.2 °C. Also, the folding enthalpy in series [2] is -38.7 kcal/mol.

Turning to GATCTCCAAGGAGATC ((((((....)))))), in series [1], the Tm came out at 55.7 °C. Besides, the folding enthalpy in series [2] is -35 kcal/mol.

Take GATCTCCAGAGAGATC ((((((....)))))): in series [1], the Tm was 52 °C. Also, in series [2], the folding enthalpy is -38.8 kcal/mol.

In the case of GATCTCCAGTGAGATC ((((((....)))))), the Tm in series [1] was 50.7 °C. The folding enthalpy in series [2] was -32 kcal/mol.

GATCTCCCAAGAGATC ((((((....)))))): the Tm in series [1] was determined as 53.4 °C. The folding enthalpy in series [2] was -34.3 kcal/mol.

Take GATCTCCCAGAGATC ((((((...)))))): the Tm in series [1] came out at 53.5 °C. Further, the folding enthalpy in series [2] was -40 kcal/mol.

Consider GATCTCCCCGGAGATC ((((((....)))))), for which the Tm in series [1] is 57.6 °C. Moreover, the folding enthalpy in series [2] is -35.1 kcal/mol.

GATCTCCCTCGAGATC ((((((....)))))): the Tm in series [1] is 51.7 °C. Moreover, the folding enthalpy in series [2] was -41.1 kcal/mol.

Consider GATCTCCCTTGAGATC ((((((....)))))), for which the Tm in series [1] came to 52.6 °C. For the same sequence, the folding enthalpy in series [2] was -39.4 kcal/mol.

In the case of GATCTCCGAAAGGAATC (((.(((....)))))), the Tm in series [1] was found to be 33.3 °C. In addition, the folding enthalpy in series [2] was -14.4 kcal/mol.

In the case of GATCTCCGAAAGGACATC (((.(((....))).))), in series [1], the Tm came to 30.4 °C. In addition, the folding enthalpy in series [2] is -17 kcal/mol.

In the case of GATCTCCGGGAGATC ((((((...)))))), the Tm in series [1] turned out to be 52.8 °C. Besides, the folding enthalpy in series [2] is -39.7 kcal/mol.

In the case of GATCTCCTACGAGATC ((((((....)))))), the Tm in series [1] was found to be 52.4 °C. Further, the folding enthalpy in series [2] is -34.5 kcal/mol.

Take GATCTCCTATGAGATC ((((((....)))))): in series [1], the Tm is 53.4 °C. Moreover, the folding enthalpy in series [2] is -39.2 kcal/mol.

Take GATCTCCTCGAGATC ((((((...)))))): in series [1], the Tm turned out to be 54.5 °C. In addition, in series [2], the folding enthalpy was -38.6 kcal/mol.

For GATCTCCTGTGAGATC ((((((....)))))), the Tm in series [1] worked out at 52.5 °C. In addition, the folding enthalpy in series [2] was -45.7 kcal/mol.

With GATCTCCTTAGAGATC ((((((....)))))), the Tm in series [1] was 56.4 °C. In addition, in series [2], the folding enthalpy was -37.1 kcal/mol.

As for GATCTCCTTCGAGATC ((((((....)))))), in series [1], the Tm stood at 52.1 °C. The folding enthalpy in series [2] was -42.5 kcal/mol.

Turning to GATCTCGAAGAGATC ((((((...)))))), the Tm in series [1] came out at 68.5 °C. The folding enthalpy in series [2] is -34.2 kcal/mol.

As to GATCTCGAAGGAGATC ((((((....)))))), the Tm in series [1] is 55.1 °C. The folding enthalpy in series [2] was -32.9 kcal/mol.

Consider GATCTCGACGAGATC ((((((...)))))), for which the Tm in series [1] was 57.4 °C. Besides, in series [2], the folding enthalpy was -38.9 kcal/mol.

Consider GATCTCGAGAGAGATC ((((((....)))))), for which the Tm in series [1] worked out at 63.7 °C. For the same sequence, the folding enthalpy in series [2] is -32.6 kcal/mol.

In the case of GATCTCGAGCGAGATC ((((((....)))))), in series [1], the Tm was determined as 53.3 °C. Besides, in series [2], the folding enthalpy is -48.4 kcal/mol.

GATCTCGAGTGAGATC ((((((....)))))): the Tm in series [1] came out at 51.8 °C. Moreover, the folding enthalpy in series [2] is -35.7 kcal/mol.
